{
  "source": "ChEMBL document CHEMBL1122340",
  "about": "“11,12-secoprostaglandins. 6. Interphenylene analogues of acylhydroxyalkanoic acids and related compounds as renal vasodilators” (1983)",
  "key": {"Canis familiaris [1]": {"tested_on": "Canis familiaris", "assay": "Percentage change in renal resistance in anesthetized dogs", "type": "functional, Canis lupus familiaris", "summary_of_the_method": "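Anesthetized dogs, femoral artery and vein catheterized for BP and iv injection; at least 30 min recovery after surgery. Mean renal blood flow and mean arterial BP sampled at 1-min intervals over a 30-min control period, then 500 µg/kg given iv bolus in aqueous solution as Na salt, monitored 30 min more. Renal resistance = mean BP / mean RBF. Two dogs per compound; saline placebo in three dogs.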"}, "Canis familiaris [2]": {"tested_on": "Canis familiaris", "assay": "Mean heart rate in conscious dog at 0-1 hr after 5 mg/kg (po) compound administration", "type": "functional, Canis lupus familiaris", "summary_of_the_method": "(§1)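 Conscious dogs, 3 per group. Dose 5 mg/kg given orally in a gelatin capsule; lactose capsule as placebo. Renal blood flow (flow meters), arterial pressure (transducer) and heart rate recorded digitally every 2 min through a 30-min predrug control period and 5 h postdose. Readings averaged for the control period and for each posttreatment hour; means ± SE.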"}, "Canis familiaris [3]": {"tested_on": "Canis familiaris", "assay": "Mean heart rate in conscious dog at 1-2 hr after 5 mg/kg (po) compound administration", "type": "functional, Canis lupus familiaris", "summary_of_the_method": "as §1"}, "Canis familiaris [4]": {"tested_on": "Canis familiaris", "assay": "Mean heart rate in conscious dog at 2-3 hr after 5 mg/kg (po) compound administration", "type": "functional, Canis lupus familiaris", "summary_of_the_method": "as §1"}, "Canis familiaris [5]": {"tested_on": "Canis familiaris", "assay": "Mean heart rate in conscious dog at 3-4 h after 5 mg/kg (po) compound administration", "type": "functional, Canis lupus familiaris", "summary_of_the_method": "as §1"}, "Canis familiaris [6]": {"tested_on": "Canis familiaris", "assay": "Mean heart rate in conscious dog at 4-5 hr after 5 mg/kg (po) compound administration", "type": "functional, Canis lupus familiaris", "summary_of_the_method": "as §1"}, "Canis familiaris [7]": {"tested_on": "Canis familiaris", "assay": "Mean renal blood (RBF) flow in conscious dog at 0-1 hr after 5 mg/kg (po)", "type": "functional, Canis lupus familiaris, Kidney", "summary_of_the_method": "as §1"}, "Canis familiaris [8]": {"tested_on": "Canis familiaris", "assay": "Mean renal blood flow (RBF) in conscious dog at 1-2h after 5 mg/kg (po)", "type": "functional, Canis lupus familiaris, Kidney", "summary_of_the_method": "as §1"}, "Canis familiaris [9]": {"tested_on": "Canis familiaris", "assay": "Mean renal blood flow (RBF) in conscious dog at 4-5 hr after 5 mg/kg (po)", "type": "functional, Canis lupus familiaris, Kidney", "summary_of_the_method": "as §1"}, "Canis familiaris [10]": {"tested_on": "Canis familiaris", "assay": "Mean renal blood flow (RBF) in conscious dog at 2-3 hr after 5 mg/kg (po)", "type": "functional, Canis lupus familiaris, Kidney", "summary_of_the_method": "as §1"}, "Canis familiaris [11]": {"tested_on": "Canis familiaris", "assay": "Mean renal blood flow in (RBF) conscious dog at 3-4 hr after 5 mg/kg (po)", "type": "functional, Canis lupus familiaris, Kidney", "summary_of_the_method": "as §1"}, "Canis familiaris [12]": {"tested_on": "Canis familiaris", "assay": "Mean arterial blood pressure in conscious dog at 0-1 hr after 5 mg/kg (po) compound administration", "type": "functional, Canis lupus familiaris", "summary_of_the_method": "as §1"}, "Canis familiaris [13]": {"tested_on": "Canis familiaris", "assay": "Mean arterial blood pressure in conscious dog at 1-2 hr after 5 mg/kg (po) compound administration", "type": "functional, Canis lupus familiaris", "summary_of_the_method": "as §1"}, "Canis familiaris [14]": {"tested_on": "Canis familiaris", "assay": "Mean arterial blood pressure in conscious dog at 2-3 h after 5 mg/kg (po) compound administration", "type": "functional, Canis lupus familiaris", "summary_of_the_method": "as §1"}, "Canis familiaris [15]": {"tested_on": "Canis familiaris", "assay": "Mean arterial blood pressure in conscious dog at 3-4 h after 5 mg/kg (po) compound administration", "type": "functional, Canis lupus familiaris", "summary_of_the_method": "as §1"}, "Canis familiaris [16]": {"tested_on": "Canis familiaris", "assay": "Mean arterial blood pressure in conscious dog at 4-5 h after 5 mg/kg (po) compound administration", "type": "functional, Canis lupus familiaris", "summary_of_the_method": "as §1"}},
  "data": [
    {"molecule": "CCCCCC(O)CCCC(CCCc1cccc(C(=O)O)c1)C(C)=O", "note": "(stereo unspecified)", "values": [
      {"measurement": "Change", "setting": "Canis familiaris [1]", "value": -20, "unit": "%"}
    ]},
    {"molecule": "CCCCCC(O)CCCN(CCCc1ccc(C(=O)O)cc1)S(C)(=O)=O", "note": "(stereo unspecified)", "values": [
      {"measurement": "Change", "setting": "Canis familiaris [1]", "value": 5, "unit": "%"}
    ]},
    {"molecule": "CCCCCC(O)CCCC(CCCc1ccc(C(=O)O)cc1)C(C)=O", "note": "(stereo unspecified)", "values": [
      {"measurement": "HR", "setting": "Canis familiaris [2]", "value": 74, "unit": "beats min-1"},
      {"measurement": "HR", "setting": "Canis familiaris [3]", "value": 73, "unit": "beats min-1"},
      {"measurement": "HR", "setting": "Canis familiaris [4]", "value": 74, "unit": "beats min-1"},
      {"measurement": "HR", "setting": "Canis familiaris [5]", "value": 64, "unit": "beats min-1"},
      {"measurement": "HR", "setting": "Canis familiaris [6]", "value": 68, "unit": "beats min-1"},
      {"measurement": "RBF", "setting": "Canis familiaris [7]", "value": 137, "unit": "mL/min"},
      {"measurement": "RBF", "setting": "Canis familiaris [8]", "value": 194, "unit": "mL/min"},
      {"measurement": "RBF", "setting": "Canis familiaris [9]", "value": 124, "unit": "mL/min"},
      {"measurement": "RBF", "setting": "Canis familiaris [10]", "value": 173, "unit": "mL/min"},
      {"measurement": "RBF", "setting": "Canis familiaris [11]", "value": 139, "unit": "mL/min"},
      {"measurement": "MABP", "setting": "Canis familiaris [12]", "value": 116, "unit": "mmHg"},
      {"measurement": "MABP", "setting": "Canis familiaris [13]", "value": 106, "unit": "mmHg"},
      {"measurement": "MABP", "setting": "Canis familiaris [14]", "value": 97, "unit": "mmHg"},
      {"measurement": "MABP", "setting": "Canis familiaris [15]", "value": 95, "unit": "mmHg"},
      {"measurement": "Change", "setting": "Canis familiaris [1]", "value": -47, "unit": "%"},
      {"measurement": "MABP", "setting": "Canis familiaris [16]", "value": 106, "unit": "mmHg"}
    ]},
    {"molecule": "CCCCCC(O)CCCC(Cc1ccc(CCC(=O)O)cc1)C(C)=O", "note": "(stereo unspecified)", "values": [
      {"measurement": "Change", "setting": "Canis familiaris [1]", "value": 13, "unit": "%"}
    ]},
    {"molecule": "CC(=O)C(CCCc1ccc(C(=O)O)cc1)CCCC1(O)CCCCC1", "note": "(stereo unspecified)", "values": [
      {"measurement": "Change", "setting": "Canis familiaris [1]", "value": -42, "unit": "%"}
    ]},
    {"molecule": "CS(=O)(=O)N(CCCc1ccc(C(=O)O)cc1)CCCC1(O)CCCCC1", "values": [
      {"measurement": "Change", "setting": "Canis familiaris [1]", "value": -7, "unit": "%"}
    ]},
    {"molecule": "CS(=O)(=O)N(CC#CC1(O)CCCCC1)CCCc1ccc(C(=O)O)cc1", "values": [
      {"measurement": "Change", "setting": "Canis familiaris [1]", "value": -10, "unit": "%"}
    ]},
    {"molecule": "CCCCCC(O)CCCC(CCCc1ccc(C(=O)O)cc1)C(C)O", "note": "(stereo unspecified)", "values": [
      {"measurement": "Change", "setting": "Canis familiaris [1]", "value": -19, "unit": "%"}
    ]},
    {"molecule": "CCCCCC(O)CCCC(CCCCc1ccccc1C(=O)O)C(C)=O", "note": "(stereo unspecified)", "values": [
      {"measurement": "Change", "setting": "Canis familiaris [1]", "value": 19, "unit": "%"}
    ]},
    {"molecule": "CCCOCC(O)CCCC(CCCc1ccc(C(=O)O)cc1)C(C)=O", "note": "(stereo unspecified)", "values": [
      {"measurement": "Change", "setting": "Canis familiaris [1]", "value": -43, "unit": "%"}
    ]},
    {"molecule": "CCCCCC(O)CCCC(CCCCc1ccc(C(=O)O)cc1)C(C)=O", "note": "(stereo unspecified)", "values": [
      {"measurement": "Change", "setting": "Canis familiaris [1]", "value": 18, "unit": "%"}
    ]}
  ]
}
